Active and inactive are the calls of the source. The calls are words filed in the database; no cut-off is given here.
Experiments:
HeLa [1] = test: Cytotoxicity against human HeLa cells assessed as cell death at 5 to 20 uM after 24 hrs by trypan blue exclusion assay; type: functional
Summary of the method: (§1)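 Cells treated 24 h with dye at 5, 10 or 20 µM (PC-3 in RPMI; HeLa and HDF in DMEM; 10% FBS, 1% penicillin/streptomycin). Cells pelleted, PBS-washed, mixed 1:1 with 0.4% trypan blue in PBS pH 7.4, 5 min room temperature. Blue cells scored non-viable by microscope counting. Mean and SD of three independent experiments.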

PC-3 [2] = test: Cytotoxicity against human PC3 cells assessed as cell death at 5 to 20 uM after 24 hrs by trypan blue exclusion assay; type: functional; summary of the method: as §1
HeLa [3] = test: Cytotoxicity against human HeLa cells after 48 hrs by MTT assay; type: functional, cell-based
Summary of the method: (§2)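 HeLa and HDF in DMEM, PC-3 in RPMI, each with 10% FBS and 1% pen/strep. Seeded at 5 × 10³ cells/well, then given dye in DMSO (final DMSO 0.1%) at 0, 0.75, 1, 2, 5, 10, 15, 20 µM for 48 h. Washed twice with PBS, MTT added, 4 h at 37 °C in the dark. Formazan dissolved in DMSO, A570 read. IC50 taken from the survival-versus-concentration curve.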

PC-3 [4] = test: Cytotoxicity against human PC3 cells after 48 hrs by MTT assay; type: functional, cell-based; settings: for IC50: PC-3, 48 h; summary of the method: as §2
[5] = Cytotoxicity against human HDF cells assessed as cell viability at 5 to 20 uM after 24 hrs by trypan blue exclusion assay; type: cell-based; settings: for Activity: hdf, 24 h, 20 µM
Summary of the method: (§3)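 Primary human dermal fibroblasts in DMEM with 10% FBS and 1% pen/strep, dosed at 5, 10 or 20 µM for 24 h. Cells pelleted and washed with PBS, then mixed 1:1 with 0.4% trypan blue in PBS pH 7.4, 5 min RT. Blue cells scored non-viable by microscope counting. Mean ± SD of three independent experiments.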

[6] = Cytotoxicity against human HDF cells after 48 hrs by MTT assay; type: cell-based; settings: for Activity: human, hdf; for IC50: Homo sapiens, HDF; summary of the method: as §2
[7] = Cellular uptake in human PC3 cell cytoplasm at 20 uM after 8 hrs by fluorescence confocal microscopic analysis; type: ADME, cell-based; settings: pc-3, 8 h
Summary of the method: (§4)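 PC-3 (RPMI) or primary human dermal fibroblasts (DMEM), 10% FBS, 1% pen/strep, grown on glass coverslips and exposed to dye at 20 µM for 8 h. Fixed in cold (−20 °C) methanol 10 min, blocked in 2% BSA/PBS at 37 °C 1 h, actin stained with fluorescent phalloidin 1 h RT, mounted with DAPI antifade. NIR dye imaged with ICG filter set and 780 nm LED.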

[8] = Cellular uptake in human HDF cell cytoplasm at 20 uM after 8 hrs by fluorescence confocal microscopic analysis; type: ADME, cell-based; summary of the method: as §4
[9] = Cytotoxicity against human HDF cells assessed as cell death at 5 to 10 uM after 24 hrs by trypan blue exclusion assay; type: cell-based; summary of the method: as §3
[10] = Cytotoxicity against human HDF cells assessed as cell death at 20 uM after 24 hrs by trypan blue exclusion assay; type: cell-based; summary of the method: as §3
HeLa [11] = test: Cytotoxicity against human HeLa cells assessed as cell survival at 5 to 10 uM after 24 hrs by trypan blue exclusion assay; type: functional; summary of the method: as §1
PC-3 [12] = test: Cytotoxicity against human PC3 cells assessed as cell survival at 5 to 10 uM after 24 hrs by trypan blue exclusion assay; type: functional; summary of the method: as §1
[13] = Cytotoxicity against human HDF cells assessed as cell survival at 5 to 10 uM after 24 hrs by trypan blue exclusion assay; type: cell-based; settings: read-out: Survival; summary of the method: as §1

SMILES	Activity (HeLa [1])	Activity (PC-3 [2])	Activity (HeLa [3])	Activity (PC-3 [4])	Activity [5]	Activity [6]	Drug uptake [7]	Drug uptake [8]	Activity [9]	Activity [10]	Survival (HeLa [11])	Survival (PC-3 [12])	viability at 24 h, up to 10 µM [13]	IC50 (HeLa [3])	IC50 (PC-3 [4])	IC50 [6]	viability at 24 h, up to 20 µM ([5]; HDF cells, read-out: Activity)
CC1(C)C(/C=C/C2=C(Cl)C(=C/C=C3/N(CCCCS(=O)(=O)O)c4ccccc4C3(C)C)/CCC2)=[N+](CCCCS(=O)(=O)[O-])c2ccccc21	inactive	inactive	inactive	inactive	–	–	–	–	–	–	–	–	–	–	–	–	–
CC1(C)C(/C=C/C2=C(Cl)C(=C/C=C3\N(CCCCS(=O)(=O)[O-])c4ccccc4C3(C)C)/CCC2)=[N+](CCCCS(=O)(=O)[O-])c2ccccc21.[Na+]	–	–	–	–	Non-toxic	Non-toxic	Not Active	Not Active	–	–	–	–	–	–	–	–	–
COC(=O)CCCCCN1/C(=C/C=C2\CCCC(/C=C/C3=[N+](CCCCCC(=O)O)c4ccccc4C3(C)C)=C2Cl)C(C)(C)c2ccccc21.[Br-]	Active	Active	–	–	–	–	Active	Not Active	10%	80%	20%	20%	85%	1000 nM	2000 nM	5 µM	–
CC1(C)C(/C=C/C2=C(Cl)C(=C/C=C3/N(CCCCCC(=O)O)c4ccccc4C3(C)C)/CCC2)=[N+](CCCCCC(=O)O)c2ccccc21.[Br-]	inactive	inactive	inactive	inactive	Non-toxic	Non-toxic	Not Active	Not Active	–	–	–	–	–	–	–	–	–
COC(=O)CCCCCN1/C(=C/C=C2\CCCC(/C=C/C3=[N+](CCCCCC(=O)OC)c4ccccc4C3(C)C)=C2Cl)C(C)(C)c2ccccc21.[Br-]	>90%	>90%	–	–	–	–	Active	Not Active	–	–	–	–	–	800 nM	3000 nM	10 µM	100%

— ChEMBL document CHEMBL1944617, “Near infrared active heptacyanine dyes with unique cancer-imaging and cytotoxic properties” (Bioorg Med Chem Lett, 2012)
